Data set [1] in a line: Pharmacokinetics after intravenous injection in rats. The following applies: i.v., 10 mg/kg. The class given is in vivo, Sprague-Dawley rats. The procedure, abridged: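 Male Sprague-Dawley rats (~200 g), n = 3, received ethanol solutions or co-loaded mPEG-PDLA micelles i.v. at 10 mg/kg. Orbital plexus blood was drawn into heparin tubes at 0.083–12 h. Plasma was separated at 5000 rpm for 10 min and stored at −20 °C. Carbamazepine was the internal standard, with methyl tert-butyl ether extraction. UV detection was at 228 or 306 nm. Parameters are mean ± SD.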

The next data set has as its system MCF-7 cells. The data set can be described thus: MTT assay of DTX, RES and their combinations at different mass ratios. Conditions: Homo sapiens. The class given is cell-based. The procedure, abridged:
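MCF-7 cells seeded at 6000 cells/well 12 h before dosing, then exposed to each test compound alone (0–50.0 or 0–100.0 µg/ml) or as 1:1 combinations (2.5+2.5 to 50+50 µg/ml); DMEM vehicle control. After two days, OD read at 490 nm. Six replicate wells per condition, at least three independent repeats. Combination index calculated for 2:1, 1:1 and 1:2 mass ratios.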

Where [2] appears, read: MCF7, read-out: IC50 in MCF-7 cells.

This is an account of results in article PMC7032195 (Asian Journal of Pharmaceutical Sciences, 2018).

Read-outs that look alike come from different tables or passages of the source.

For the molecule `CC(=O)O[C@@]12CO[C@@H]1C[C@H](O)[C@@]1(C)C(=O)[C@H](O)C3=C(C)[C@@H](OC(=O)[C@H](O)[C@@H](NC(=O)OC(C)(C)C)c4ccccc4)C[C@@](O)([C@@H](OC(=O)c4ccccc4)[C@H]21)C3(C)C` [DTX, docetaxel], the “V” value in data set [1] (analyte DTX) was found to be 3.79 ± 0.83 L/kg. Moreover, the IC50 with MCF-7 cells (MCF7, read-out: IC50 (µg/ml) DTX) was found to be 10.4 ± 0.43 µg/mL; in the data set on MCF-7 cells (setting [2]) it was 10.4 µg/mL.

For `Oc1ccc(/C=C/c2cc(O)cc(O)c2)cc1` [RES, resveratrol], the “V” value in data set [1] (analyte RES) was 3.45 ± 2.93 L/kg. The IC50 was 23 ± 0.54 µg/mL with MCF-7 cells (MCF7, read-out: IC50 (µg/ml) RES) and 23 µg/mL in the data set on MCF-7 cells (setting [2]).
